ChEMBL document CHEMBL5532739, “Competitive Microarray Screening Reveals Functional Ligands for the DHX15 RNA G-Quadruplex” (ACS Med Chem Lett, 2024)
Calls of active or inactive are those of the source. The rule behind the calls is not given here.

Columns and labels:
Quadruplex RNA [1] = assay: Binding affinity to DHX15 rG4 (unknown origin) assessed as dissociation constant measured after 320 secs by SPR analysis; type: nucleic-acid assay
[2] = Inhibition of DHX15 mRNA translation in rabbit reticulocyte lysate transfected with DHX15-G4-WT-FL at 10 uM incubated for 15 mins by firefly luciferase assay relative to control; type: functional; conditions: Oryctolagus cuniculus, 0.25 h
Method in brief: (§1)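 Cell-free translation: in vitro transcribed firefly luciferase reporter RNAs carrying DHX15 5' region (WT or G4-deleted) incubated in rabbit reticulocyte lysate with analyte, dose-dependent; luciferase activity as translation read-out; IC50 from dose-response.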

Reticulocyte [3] = assay: Inhibition of DHX15 mRNA translation in rabbit reticulocyte lysate transfected with DHX15-G4-Del-FL at 10 uM incubated for 15 mins by firefly luciferase assay; type: functional, subcellular; conditions: Oryctolagus cuniculus; method in brief: as §1
Quadruplex RNA [4] = assay: Displacement of ThT from DHX15 rG4 (unknown origin) at upto 100 uM measured after 15 mins by FID assay relative to control; type: nucleic-acid assay
Method in brief: (§2)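 Fluorescent intercalator displacement on DHX15 rG4, dose-dependent, using thioflavin T or Hoechst 33258 (groove binder) as probe; displacement measured as loss of probe fluorescence.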

Quadruplex RNA [5] = assay: Displacement of Hoechst 33258 from DHX15 rG4 (unknown origin) at 100 uM measured after 15 mins by FID assay relative to control; type: nucleic-acid assay; method in brief: as §2
Quadruplex RNA [6] = assay: Binding affinity to DHX15 rG4 (unknown origin) assessed as induction of RNA G quadruplex formation by measuring increase in intensity at 4 to 20 uM in presence of KCl by circular dichroism method; type: nucleic-acid assay; conditions: dose 4-20 µM
Quadruplex RNA [7] = assay: Binding affinity to DHX15 rG4 (unknown origin) assessed as thermal stability by measuring change in melting temperature at 50 uM by circular dichroism method; type: nucleic-acid assay
Method in brief: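 CD thermal melt of DHX15 rG4 with 50 μM analyte present; stabilization reported as ΔTm.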

[8] = Inhibition of DHX15 mRNA translation in rabbit reticulocyte lysate transfected with DHX15-G4-WT-FL incubated for 15 mins by firefly luciferase assay; type: functional, subcellular, Oryctolagus cuniculus; method in brief: as §1
[9] = Inhibition of DHX15 mRNA translation in rabbit reticulocyte lysate transfected with DHX15-G4-WT-FL at upto 50 uM incubated for 15 mins by firefly luciferase assay relative to control; type: functional, Oryctolagus cuniculus; conditions: 0.25 h, up to 50 µM; method in brief: as §1
Reticulocyte [10] = assay: Inhibition of DHX15 mRNA translation in rabbit reticulocyte lysate transfected with DHX15-G4-Del-FL at upto 50 uM incubated for 15 mins by firefly luciferase assay; type: functional, subcellular; conditions: Oryctolagus cuniculus; method in brief: as §1

In the case of `O=C(O)[C@@H]1Cc2ccccc2CN1`, the Kd (Quadruplex RNA [1]) is reported as > 100 µM.
In the case of `O=C(O)[C@H]1Cc2ccccc2CN1`, the Kd (Quadruplex RNA [1]) is reported as > 100 µM.
In the case of `CN(C)c1ccc(Nc2c3ccc(NC(=O)CCN4CCCC4)cc3nc3cc(NC(=O)CCN4CCCC4)ccc23)cc1`, the inhibition at 10 µM [2] is reported as 67% and the inhibition (Reticulocyte [3]) is reported as “inactive”.
For `Nc1cc2[nH]c(=O)[nH]c2cc1N1CCCC1`, the Kd (Quadruplex RNA [1]) was 12.6 µM, the Activity (Quadruplex RNA [4]) was 50% and the Activity (Quadruplex RNA [5]) was 20%. For the same molecule, the Activity (Quadruplex RNA [6]) was “Active”, the ΔTm (Quadruplex RNA [7]) was 3.6 °C and the IC50 [8] was 22.9 µM. The “inhibition (INH)” value [9] was 57% and the inhibition (Reticulocyte [10]) was “inactive”.
